ChEMBL document CHEMBL5032492, “Aminoalkoxycarbonyloxymethyl Ether Prodrugs with a pH-Triggered Release Mechanism: A Case Study Improving the Solubility, Bioavailability, and Efficacy of Antimalarial 4(1H)-Quinolones with Single Dose Cures” (J Med Chem, 2021)
≈ marks a conversion by molar mass, not a printed value. Values belong to the molecule of their own block, whether it stands above or below them. Calls of active or inactive are those of the source. No cut-off for these calls is given here.

What was measured:
[1] = test system: Plasmodium berghei; assay: (§1) In vivo antimalarial activity against blood stage Plasmodium berghei transfected with GFP infected in BALB/c mouse assessed as supression of parasitemia at 10 mg/kg, po administered once daily starting from day 3 to 5 post infection and measured at day 6 by Giemsa staining based flow cytometric analysis relative to control; format: functional
In short: (§2)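 Female BALB/c mice, 4–6 weeks old, five per group, were infected intraperitoneally with 2 × 10^6 P. berghei-GFP-infected red cells. Oral doses of 10 or 50 mg/kg in 0.5% aqueous HEC were given once daily on days 3–5 PI; prodrugs were suspended about 1 min before dosing. Parasitemia was measured by flow cytometry and Giemsa smears. Day-6 percent suppression was calculated versus untreated controls, with Welch-corrected t test.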

[2] = test system: Plasmodium berghei; assay: as §1, with “administered thrice” for “administered once”, “daily started” for “daily starting”, “from” for “from day”, “3 days” for “3 to 5”, “measured on” for “measured at”; format: functional; conditions: time 3 day
[3] = Solubility of the compound in 0.5% hydroxyethylcellulose
[4] = test system: Plasmodium berghei; assay: as §1, with “administered as single dose on” for “administered once daily starting from day”, “3 days” for “3 to 5”, “measured on” for “measured at”; format: functional
In short: (§3)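 Female BALB/c mice, 4–6 weeks old, five per dose group, were infected intraperitoneally with 2 × 10^6 P. berghei-GFP-infected red cells. Each received one oral dose on day 3 PI in 0.5% aqueous HEC; doses ranged 0.01–10 mg/kg. Parasitemia was measured from tail blood by flow cytometry and Giemsa smears. Percent suppression on day 6 PI was calculated versus untreated infected controls, with Welch-corrected unpaired t test.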

[5] = test system: Plasmodium berghei; assay: as §1, with “at 3” for “at 10”, “administered as single dose on” for “administered once daily starting from day”, “3 days” for “3 to 5”, “measured on” for “measured at”; format: functional; conditions: time 3 day; in short: as §3
[6] = test system: Plasmodium berghei; assay: as §1, with “at 1” for “at 10”, “administered as single dose on” for “administered once daily starting from day”, “3 days” for “3 to 5”, “measured on” for “measured at”; format: functional; conditions: time 3 day; in short: as §3
[7] = test system: Plasmodium berghei; assay: as §1, with “at 0.3” for “at 10”, “administered as single dose on” for “administered once daily starting from day”, “3 days” for “3 to 5”, “measured on” for “measured at”; format: functional; conditions: time 3 day; in short: as §3
[8] = test system: Plasmodium berghei; assay: as §1, with “at 0.1” for “at 10”, “administered as single dose on” for “administered once daily starting from day”, “3 days” for “3 to 5”, “measured on” for “measured at”; format: functional; conditions: time 3 day; in short: as §3
[9] = test system: Plasmodium berghei; assay: as §1, with “at 0.03” for “at 10”, “administered as single dose on” for “administered once daily starting from day”, “3 days” for “3 to 5”, “measured on” for “measured at”; format: functional; conditions: time 3 day; in short: as §3
[10] = test system: Plasmodium berghei; assay: as §1, with “at 0.01” for “at 10”, “administered as single dose on” for “administered once daily starting from day”, “3 days” for “3 to 5”, “measured on” for “measured at”; format: functional; conditions: time 3 day; in short: as §3
[11] = test system: Plasmodium berghei; assay: In vivo antimalarial activity against blood stage Plasmodium berghei transfected with GFP infected in BALB/c mouse assessed as supression of parasitemia at 1 mg/kg, po administered as single dose on 3 days post infection and measured on day 13 by Giemsa staining based flow cytometric analysis relative to control; format: functional; conditions: time 10 day
In short: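 Female BALB/c mice, five per group, were infected with P. berghei-GFP-infected erythrocytes intraperitoneally. Each received a single oral dose of 1 mg/kg in 0.5% aqueous HEC on day 3 PI. Tail-blood parasitemia was followed by flow cytometry and Giemsa smears at 3-day intervals through day 30. Suppression on day 13 PI was calculated relative to untreated infected controls.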

[12] = AUC (0 to 24 hrs) in BALB/c mouse at 3 mg/kg, po; format: ADME, organism-based; design: time < 24 hr, route oral, dose 3 mg/kg; conditions: in vivo
In short: (§4)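 Single oral dose in mice, formulated in 0.5% aqueous HEC; doses of 3, 10 or 50 mg/kg. The parent 4(1H)-quinolone was quantified in plasma over time after dosing, with a lower limit of quantification of 1 nM. PK parameters were derived from the plasma concentration profiles.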

[13] = AUC (0 to 24 hrs) in BALB/c mouse at 10 mg/kg, po; format: ADME, organism-based; design: time < 24 hr, route oral, dose 10 mg/kg; conditions: in vivo; in short: as §4
[14] = Clearance in BALB/c mouse at 3 mg/kg, po; format: ADME, organism-based; conditions: in vivo; in short: as §4
[15] = Clearance in BALB/c mouse at 10 mg/kg, po; format: ADME, organism-based; conditions: in vivo; in short: as §4
[16] = Toxicity in BALB/c mouse infected with blood stage Plasmodium berghei assessed as death at 1 mg/kg, po administered as single dose starting from day 3 post infection and measured on day 13; format: organism-based; conditions: in vivo, 240 h, time 10 day
In short: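 Female BALB/c mice (4–6 weeks, about 18 g), five per group, infected intraperitoneally with P. berghei (GFP)-parasitized erythrocytes. Given one oral dose on day 3 PI in 0.5% aqueous HEC, freshly solubilized about 1 min before dosing. Tail-vein parasitemia read by flow cytometry and Giemsa smears every third day through day 30. Untreated animals served as controls.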

[17] = test system: Plasmodium falciparum; assay: (§5) Antimalarial activity against chloroquine and pyrimethamine resistant Plasmodium falciparum W2 infected in human erythrocytes assessed as reduction in parasite growth incubated for 48 hrs followed by addition of [3H]-hypoxanthine and measured after 24 hrs by Topcount liquid scintillation counting method; format: functional, organism-based; conditions: W2, Erythrocyte
[18] = test system: Plasmodium falciparum; assay: as §5, with “chloroquine, pyrimethamine, mefloquine” for “chloroquine”, “atovaquone-” for “pyrimethamine”, “TM90-C2B” for “W2”; format: functional, organism-based; conditions: Erythrocyte
[19] = Aqueous solubility of compound at pH 7.4; format: physicochemical; conditions: buffer
[20] = Aqueous solubility of compound at pH 2.4; conditions: buffer
[21] = test system: Plasmodium berghei; assay: as §1, with “50” for “10”; format: functional; in short: as §2
[22] = Toxicity in BALB/c mouse infected with blood stage Plasmodium berghei assessed as weight loss at up to at 50 mg/kg, po administered once daily starting from day 3 to 5 post infection and measured on day 6; format: organism-based; conditions: in vivo
In short: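 P. berghei-infected BALB/c mice were dosed orally once daily on days 3–5 PI in 0.5% aqueous HEC, at doses up to 50 mg/kg. Body weight of treated animals was monitored for loss.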

[23] = Cmax in BALB/c mouse at 3 mg/kg, po; format: ADME, organism-based; design: route oral, dose 3 mg/kg; conditions: in vivo; in short: as §4
[24] = Cmax in BALB/c mouse at 10 mg/kg, po; format: ADME, organism-based; design: route oral, dose 10 mg/kg; conditions: in vivo; in short: as §4
[25] = Tmax in BALB/c mouse at 3 mg/kg, po; format: ADME, organism-based; conditions: in vivo; in short: as §4
[26] = Tmax in BALB/c mouse at 10 mg/kg, po; format: ADME, organism-based; conditions: in vivo; in short: as §4
[27] = Volume of distribution in BALB/c mouse at 3 mg/kg, po; format: ADME, organism-based; conditions: in vivo; in short: as §4
[28] = Volume of distribution in BALB/c mouse at 10 mg/kg, po; format: ADME, organism-based; conditions: in vivo; in short: as §4
[29] = Apparent half life in BALB/c mouse at 3 mg/kg, po; format: ADME, organism-based; conditions: in vivo, read-out: t1/2(app) (converted); in short: as §4
[30] = Apparent half life in BALB/c mouse at 10 mg/kg, po; format: ADME, organism-based; conditions: in vivo, read-out: t1/2(app) (converted); in short: as §4

Structure (SMILES): CCN(CC)Cc1cc(Nc2ccnc3cc(Cl)ccc23)ccc1O [AMODIAQUINE]
Activity [1]: >99%
Activity [2]: >99%

Structure (SMILES): CNCCCOC(=O)OCOc1c(-c2ccc(Oc3ccc(OC(F)(F)F)cc3)cc2F)c(C)nc2cc(OC)c(Cl)cc12.Cl
solubility [3]: > 5500 µM
Activity ([4]; time 3 day): >99%
Activity [5]: >99%
Activity [6]: 97%
Activity [7]: 57%
Activity [8]: <1%
Activity [9]: <1%
Activity [10]: <1%
Activity [11]: 90%
AUC [12]: 4818 µmol·min/L
AUC [13]: 10269 µmol·min/L
clearance [14]: 0.9 mL/min/kg
clearance [15]: 1.4 mL/min/kg
Activity [16]: Non-Toxic

Structure (SMILES): CCN(CC)C(=O)Oc1c(-c2ccccc2C)c(C)nc2cc(OC)c(Cl)cc12
EC50 [17]: > 2290 nM
EC50 [18]: > 3550 nM
solubility [19]: < 1 µM

Structure (SMILES): CCOC(=O)Oc1c(-c2ccccc2C)c(C)nc2cc(OC)c(Cl)cc12
EC50 [17]: 170 nM
EC50 [18]: 126 nM
solubility [19]: < 1 µM

Structure (SMILES): COc1cc2[nH]c(C)c(-c3ccccc3C)c(=O)c2cc1Cl
EC50 [17]: 21.9 nM
EC50 [18]: 38 nM
solubility [20]: 6.9 µM (≈ 2.17 µg/mL)
Activity [1]: 29%
Activity [21]: 28%
Activity [22]: Non-Toxic

solubility [19]: 95 µM (≈ 22.4 µg/mL)
solubility [20]: 100 µM (≈ 23.6 µg/mL)
Structure (SMILES): NC(=O)N1c2ccccc2C=Cc2ccccc21 [CARBAMAZEPINE]

Structure (SMILES): CCC(=O)Oc1c(-c2ccccc2C)c(C)nc2cc(OC)c(Cl)cc12
EC50 [17]: 63.1 nM
EC50 [18]: 63.1 nM

Structure (SMILES): CCCSc1ccc2nc(NC(=O)OC)[nH]c2c1 [ALBENDAZOLE]
solubility [19]: 6.1 µM (≈ 1.62 µg/mL)
solubility [20]: 100 µM (≈ 26.5 µg/mL)

Cmax [23]: 310 nM
Cmax [24]: 460 nM
Tmax [25]: 4 h
Tmax [26]: 8 h
AUC [12]: 228 µmol·min/L
AUC [13]: 580 µmol·min/L
Vd [27]: 19.6 L/kg
Vd [28]: 44 L/kg
clearance [14]: 26.6 mL/min/kg
clearance [15]: 34.9 mL/min/kg
half-life [29]: 8.5 h
half-life [30]: 14.5 h
Structure (SMILES): COc1cc2[nH]c(C)c(-c3ccc(Oc4ccc(OC(F)(F)F)cc4)cc3F)c(=O)c2cc1Cl
Activity ([4]; time 3 day): <1%
Activity ([4]; time 3.0 day): inactive
